# In ChEMBL document CHEMBL1165950, “Design and synthesis of new potent anticancer pyrazoles with high FLT3 kinase inhibitory selectivity” (Bioorg Med Chem, 2010):
# Columns and labels:
# Assay type in all cases: functional
# [1] = test system: SNB-75; assay: Cytotoxicity against human SNB75 cells assessed as cell growth at 100 nM after 48 hrs by sulforhodamine B assay; settings: SNB-75, 48 h, read-out: Activity
# [2] = test system: MDA-MB-435; assay: Cytotoxicity against human MDA-MB-435 cells assessed as cell growth at 100 nM after 48 hrs by sulforhodamine B assay; settings: MDA-MB-435, 48 h, read-out: Activity
# [3] = test system: SK-MEL-5; assay: Cytotoxicity against human SK-MEL-5 cells assessed as cell growth at 100 nM after 48 hrs by sulforhodamine B assay; settings: SK-MEL-5, 48 h, read-out: Activity
# [4] = test system: OVCAR-8; assay: Cytotoxicity against human OVCAR8 cells assessed as cell growth at 100 nM after 48 hrs by sulforhodamine B assay; settings: OVCAR-8, 48 h, read-out: Activity
# [5] = test system: MDA-MB-468; assay: Cytotoxicity against human MDA-MB-468 cells assessed as cell growth at 0.001 uM after 48 hrs by sulforhodamine B assay; settings: MDA-MB-468, 48 h, read-out: Activity
# [6] = test system: DU-145; assay: Cytotoxicity against human DU145 cells assessed as cell growth at 100 nM after 48 hrs by sulforhodamine B assay; settings: DU-145, 48 h, read-out: Activity
# [7] = test system: U-251; assay: Cytotoxicity against human U251 cells assessed as cell growth at 10 uM; settings: read-out: Activity
# In short: (§1)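 NCI-60 screen: cells grown in RPMI 1640 with 5% FBS and 2 mM L-glutamine, plated at 5000–40,000 cells/well according to doubling time, and preincubated 24 h at 37 °C, 5% CO2. The single 10 µM dose (DMSO stock) was added, then incubated 48 h. Cells were TCA-fixed and stained with 0.4% SRB, read at 515 nm, and growth % calculated against time-zero and control plates.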
# [8] = test system: SW-620; assay: Cytotoxicity against human SW620 cells assessed as cell growth at 1 uM after 48 hrs by sulforhodamine B assay; settings: SW-620, 48 h, read-out: Activity
# [9] = test system: HL-60(TB); assay: Growth inhibition of human HL-60(TB) cells after 48 hrs by sulforhodamine B assay; settings: HL-60, 48 h
# In short: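 NCI 60-cell SRB screen. Cells in RPMI 1640 with 5% FBS and 2 mM L-glutamine are preincubated 24 h, then exposed to five concentrations (10-fold or 1/2-log dilutions from DMSO stock) for 48 h at 37 °C. Suspension cells are fixed with 80% TCA (final 16%), and A515 is read. IC50 is taken as the concentration where [(Ti−Tz)/(C−Tz)]×100 = 50, i.e. 50% reduction in net protein increase.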
# [10] = test system: SF-539; assay: Cytotoxicity against human SF539 cells assessed as cell growth at 0.01 uM after 48 hrs by sulforhodamine B assay; settings: SF-539, 48 h, read-out: Activity
# [11] = test system: 786-0; assay: Cytotoxicity against human 786-0 cells assessed as cell growth at 0.01 uM after 48 hrs by sulforhodamine B assay; settings: 786-0, 48 h, read-out: Activity
# In short: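 NCI-60 five-dose screen. Cells were grown in RPMI 1640 with 5% FBS and 2 mM L-glutamine, plated at 5000–40,000 cells/well and preincubated for 24 h. Time-zero plates were TCA-fixed. DMSO-solubilized drug was added at five concentrations (10-fold or ½-log serial dilutions) for 48 h at 37 °C, 5% CO2. Cells were TCA-fixed, stained with 0.4% SRB and read at 515 nm. Percent growth used time-zero, control and test absorbances.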
# [12] = test system: UO-31; assay: Cytotoxicity against human UO31 cells assessed as cell growth at 0.01 uM after 48 hrs by sulforhodamine B assay; settings: UO-31, 48 h, read-out: Activity
# [13] = test system: LOX IMVI; assay: Cytotoxicity against human LOXIMVI cells assessed as cell growth at 0.001 uM after 48 hrs by sulforhodamine B assay; settings: read-out: Activity
# [14] = test system: IGROV-1; assay: Cytotoxicity against human IGROV1 cells assessed as cell growth at 0.001 uM after 48 hrs by sulforhodamine B assay; settings: IGROV-1, 48 h, read-out: Activity
# [15] = test system: SF-539; assay: Growth inhibition of human SF539 cells after 48 hrs by sulforhodamine B assay; settings: SF-539, 48 h; for CC50: read-out: LC50 (the source's name)
# In short: (§2)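 NCI 60-cell screen, five-dose mode. Cells grown in RPMI 1640 with 5% FBS and 2 mM L-glutamine and plated at 5000-40,000 cells/well according to doubling time. After 24 h preincubation, a Tz plate was TCA-fixed. Five concentrations (10-fold or 1/2 log dilutions) were applied for 48 h at 37 °C. SRB staining read at 515 nm. IC50 taken from [(Ti-Tz)/(C-Tz)]×100 = 50.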
# [16] = test system: K562; assay: Cytotoxicity against human K562 cells assessed as cell growth at 100 nM after 48 hrs by sulforhodamine B assay; settings: K562, 48 h, read-out: Activity
# [17] = test system: CAKI-1; assay: Growth inhibition of human Caki1 cells after 48 hrs by sulforhodamine B assay; settings: CAKI-1, 48 h; for CC50: read-out: LC50 (the source's name)
# In short: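 NCI five-dose SRB assay in RPMI 1640 with 5% FBS and 2 mM L-glutamine. Cells were preincubated 24 h, then exposed 48 h at 37 °C to five concentrations (10-fold or half-log serial dilutions from DMSO stocks). TCA fixation, SRB staining, and absorbance at 515 nm followed. IC50 was taken where [(Ti−Tz)/(C−Tz)]×100 = 50, with Tz as time-zero cell density.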
# [18] = test system: SN12C; assay: Growth inhibition of human SN12C cells after 48 hrs by sulforhodamine B assay; in short: as §2
# [19] = test system: MDA-MB-231; assay: Growth inhibition of human MDA-MB-231 cells after 48 hrs by sulforhodamine B assay; settings: MDA-MB-231, 48 h; in short: as §2
# [20] = test system: A549; assay: Cytotoxicity against human A549 cells assessed as cell growth at 10 uM; settings: read-out: Activity
# In short: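 Single-dose NCI-60 screen at 10 µM. Cells were grown in RPMI 1640 with 5% FBS and 2 mM L-glutamine, then treated for 48 h at 37 °C. Protein was measured by SRB staining with absorbance at 515 nm. Percentage growth was recorded, and inhibition percentage was calculated as 100 minus growth percentage.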
# [21] = test system: SF-295; assay: Cytotoxicity against human SF295 cells assessed as cell growth at 10 uM; settings: read-out: Activity; in short: as §1
# [22] = test system: HCT-116; assay: Cytotoxicity against human HCT116 cells assessed as cell growth at 10 uM after 48 hrs by sulforhodamine B assay; settings: HCT-116, 48 h, read-out: Activity
# [23] = test system: SF-539; assay: Cytotoxicity against human SF539 cells assessed as cell growth at 10 uM after 48 hrs by sulforhodamine B assay; settings: SF-539, 48 h, read-out: Activity
# [24] = test system: SNB-75; assay: Cytotoxicity against human SNB75 cells assessed as cell growth at 10 uM after 48 hrs by sulforhodamine B assay; settings: SNB-75, 48 h, read-out: Activity
# [25] = test system: MDA-MB-435; assay: Cytotoxicity against human MDA-MB-435 cells assessed as cell growth at 10 uM after 48 hrs by sulforhodamine B assay; settings: MDA-MB-435, 48 h, read-out: Activity
SMILES,growth at 0.1 µM [1],growth at 0.1 µM [2],growth at 0.1 µM [3],growth at 0.1 µM [4],growth at 0.001 µM [5],growth at 0.1 µM [6],growth at 10 µM [7],growth at 1 µM [8],GI50 [9],LC50 [9],TGI [9],growth at 0.01 µM [10],growth at 0.01 µM [11],growth at 0.01 µM [12],growth at 0.001 µM [13],growth at 0.001 µM [14],GI50 [15],CC50 [15],growth at 0.1 µM [16],GI50 [17],other results
COc1cc(C)cc(-c2nn(CC#N)cc2-c2ccc(-c3cccc(C(C)=O)c3)nc2)c1,79%,11%,65%,86%,83%,87%,11.8%,4%,1.78 µM,> 100 µM,15.1 µM,89%,97%,86%,98%,106%,1.73 µM,> 100 µM,27%,1.91 µM,TGI [15]: 4.65 µM; TGI [17]: 10.5 µM; CC50 [17]: > 100 µM; GI50 [18]: 6.08 µM; LC50 [18]: > 100 µM; TGI [18]: > 100 µM; GI50 [19]: 3.04 µM; LC50 [19]: > 100 µM; TGI [19]: > 100 µM; growth at 10 µM [20]: 38.8%; growth at 10 µM [21]: 16.9%; growth at 10 µM [22]: -53%; growth at 10 µM [23]: -48%; growth at 10 µM [24]: -36%; growth at 10 µM [25]: -22%
COc1cc(C)cc(-c2nn(CC#N)cc2-c2ccnc(-c3ccc(N(C)C)cc3)c2)c1,-8%,-25%,-22%,32%,96%,2%,-9.99%,19%,0.293 µM,> 100 µM,0.923 µM,107%,96%,92%,98%,103%,0.259 µM,> 100 µM,10%,0.345 µM,TGI [15]: 0.596 µM; TGI [17]: 18.2 µM; CC50 [17]: > 100 µM; GI50 [18]: 0.73 µM; LC50 [18]: > 100 µM; TGI [18]: 33.1 µM; GI50 [19]: 1.09 µM; LC50 [19]: > 100 µM; growth at 10 µM [20]: 21.1%; growth at 10 µM [21]: -8.52%; growth at 10 µM [22]: -44%; growth at 10 µM [23]: -38%; growth at 10 µM [24]: -8%; growth at 10 µM [25]: -2%
COc1cc(C)cc(-c2c(-c3ccnc(-c4ccc(C(C)=O)cc4)c3)cnn2CC#N)c1,76%,63%,85%,85%,92%,89%,84.7%,12%,2.26 µM,> 100 µM,6.5 µM,98%,98%,87%,101%,107%,2.02 µM,> 100 µM,47%,4.24 µM,TGI [15]: 4.66 µM; TGI [17]: > 100 µM; CC50 [17]: > 100 µM; GI50 [18]: 4.49 µM; LC50 [18]: > 100 µM; TGI [18]: > 100 µM; GI50 [19]: 3.63 µM; LC50 [19]: > 100 µM; TGI [19]: > 100 µM; growth at 10 µM [20]: 91.4%; growth at 10 µM [21]: 93.2%; growth at 10 µM [22]: -17%; growth at 10 µM [23]: -34%; growth at 10 µM [24]: 1%; growth at 10 µM [25]: 16%
COc1cc(C)cc(-c2c(-c3ccnc(-c4ccc(N(C)C)cc4)c3)cnn2CC#N)c1,6%,-43%,-21%,11%,93%,-51%,11.2%,11%,0.105 µM,> 100 µM,0.465 µM,79%,55%,63%,88%,95%,0.127 µM,> 100 µM,7%,0.0369 µM,TGI [17]: 0.0893 µM; CC50 [17]: > 100 µM; GI50 [18]: 0.398 µM; LC50 [18]: > 100 µM; TGI [18]: > 100 µM; GI50 [19]: 0.256 µM; LC50 [19]: > 100 µM; growth at 10 µM [20]: 22.2%; growth at 10 µM [21]: 4.06%; growth at 10 µM [22]: -27%; growth at 10 µM [23]: 2%; growth at 10 µM [24]: 11%; growth at 10 µM [25]: -23%
